Assay results taken from PubChem BioAssay AID504390 (Broad Institute, 2011).
Activity calls are given as the source filed them.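 Rule for the calls: active = signal-lowering compounds whose fitted half-maximal concentration is at most ten times the top tested dose; inconclusive = flat fit at 30 to 70% inhibition, or poor fit; inactive = the rest.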

tested on: not listed separately; assay: Hsp90 function inhibitors in yeast, dose response, S. cerevisiae, luminescence, dry powder, set 2 (AID 504390); conditions: S. cerevisiae GRE-lacZ reporter, Hsp90 function, luminescence; at 26 µM (top of the series)
How it was run: (§1)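 System: yeast GRE-driven β-galactosidase reporter strain; medium: SD-ADE yeast medium; probe or stimulus: DOC steroid, 20 µM stock; doses: pin-transferred compounds; times: 75 min compound and steroid exposure, 30 °C, shaking; detection: β-galactosidase luminescence after 25 min development at 30 °C; controls: radicicol 5 µM as positive control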

Question: Which activity change, negative = inhibition does the source give for COC(=O)Cn1nc(C2CC2)c2ccccc21 here?
Answer: -20.4% (inactive)

Question: For O=C(Cn1c2ccc(F)cc2c2nc3n(c(=O)c21)CCS3)N1CCCC1, which activity change, negative = inhibition is on record?
Answer: 39.4% (inactive)

Question: With O=C(Cn1c2ccccc2c2nc3n(c(=O)c21)CCS3)N1CCCC1 as the compound, how does the activity change, negative = inhibition read?
Answer: -14.7% (inactive)

Question: With CN1CCN(C(=O)Cn2c3ccccc3c3nc4n(c(=O)c32)CCS4)CC1 as the compound, how does the activity change, negative = inhibition read?
Answer: 52.6% (inactive)

Question: Which activity change, negative = inhibition does the source give for CC1(O)CN(C(=O)Cn2c3ccccc3c3nc4n(c(=O)c32)CCS4)C1 here?
Answer: 25.6% (inactive)

Question: With COC(=O)n1nc(-c2ccccc2)c2ccccc21 as the compound, how does the activity change, negative = inhibition read?
Answer: 10.4% (inactive)

Question: Which activity change, negative = inhibition does the source give for CCc1nn(CC(=O)OC)c2ccccc12 here?
Answer: 35.3% (inactive)

Question: Which activity change, negative = inhibition does the source give for O=C(Cn1c2ccccc2c2nc3n(c(=O)c21)CCS3)N1CC=CC1 here?
Answer: 20.7% (inactive)

Question: With O=C(Cn1c2ccccc2c2nc3n(c(=O)c21)CCS3)N1CCC(F)(F)CC1 as the compound, how does the activity change, negative = inhibition read?
Answer: 4.34% (inactive)

Question: With O=C(Cn1c2ccccc2c2nc3n(c(=O)c21)CCS3)N1CCC(F)(F)C1 as the compound, how does the activity change, negative = inhibition read?
Answer: 29.5% (inactive)

Question: For O=C(O)Cn1c2ccccc2c2nc3n(c(=O)c21)CCS3, which activity change, negative = inhibition is on record?
Answer: 10.8% (inactive)

Question: For c1ccc(-c2nn(Cc3nnco3)c3ccccc23)cc1, which activity change, negative = inhibition is on record?
Answer: -30.7% (inactive)

tested on: S. cerevisiae GRE-lacZ reporter, Hsp90 function, luminescence; assay: as above; conditions: not given
How it was run: as §1

Question: For COC(=O)Cn1nc(C(C)(C)C)c2ccccc21, which AC50 is on record?
Answer: 20.7 µM

Question: For COC(=O)Cn1nc(C2CCCCC2)c2ccccc21, which AC50 is on record?
Answer: 3.56 µM

Question: For COC(=O)Cn1nc(-c2cccc(C)c2)c2ccccc21, which AC50 is on record?
Answer: 3.59 µM

Question: Which AC50 does the source give for COC(=O)Cn1nc(-c2cccc(OC)c2)c2ccccc21 here?
Answer: 4.18 µM

Question: For COC(=O)Cn1nc(-c2ccccc2)c2cccnc21, which AC50 is on record?
Answer: 25.8 µM

Question: Which AC50 does the source give for O=C(Cn1c2ccccc2c2nc3n(c(=O)c21)CCS3)N1CCCCC1 here?
Answer: 26.1 µM
